A selection: hits, their analogues and other compounds. The true share with any hit is near 2.6%.
SENP7 block – SENP7 protease inhibition. Q9BQF6. recombinant SENP7, Z-RLRGG-aminoluciferin luminescence, 40 min. inhibition, % at 5 µM. 1.5% of 330,000 active. AID 434973;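 active = inhibition above about 50% at the single test dose, limit read from the data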;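 note: plate controls were DMSO with enzyme for no effect and no enzyme buffer wells for full effect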
Platelet DG rel – modulates dense granule release in human platelets; human platelet-rich plasma, SFLLRN dense granule ATP release, luminescence; inhibition, %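 (compounds screened at 7.5 µM in platelet-rich plasma)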; 0.22% of 300,000 active; AID 1663;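 active = mean replicate score, as percent of positive control, at or above 50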
SENP8 block-1 – blocks human SENP8 cleavage of Nedd8 substrate; Q96LD8; recombinant SENP8, Nedd8 substrate fluorescence; inhibition, % at 20 µM; 0.64% of 360,000 active; AID 602440; in the data active = inhibition mostly above about 40%, no sharp cut-off; inactive = mostly below about 27%
Target sequence (Q96LD8 whole entry, looked up): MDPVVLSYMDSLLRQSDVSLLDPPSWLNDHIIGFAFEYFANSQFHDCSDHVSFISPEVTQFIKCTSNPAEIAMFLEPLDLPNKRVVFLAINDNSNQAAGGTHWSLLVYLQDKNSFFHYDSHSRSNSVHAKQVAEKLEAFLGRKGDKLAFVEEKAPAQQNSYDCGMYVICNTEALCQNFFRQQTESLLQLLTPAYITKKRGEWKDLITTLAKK
SENP1 inh – blocks the human SENP1 SUMO protease catalytic domain; AID 624204; recombinant SENP1 catalytic domain, CyPet-SUMO1-YPet FRET cleavage; Q9P0U3; inhibition, % at 10 µM; 0.21% of 360,000 active;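 active = inhibition at least 30% at 10 µM, raw YFP signal under a set limit, fluorescence ratio 0.5 to 1.5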;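 note: 0% = enzyme with DMSO and 100% = no enzyme wells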
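Material: hSENP1 catalytic domain, recombinant; medium: Tris pH 8 with BME, BSA, NP40 and catalase; compound: single concentration of 10 µM compound, 0.5% DMSO final; technique: FRET read of cyan and yellow fluorescence; timing: 50 min enzyme reaction, room temperature, light-protected; reagent: SFCypet-SUMO1-SFYpet substrate at 25 nM; control set: no-enzyme low, enzyme-DMSO high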
SENP6 block – inhibitors of human SENP6 protease. Q9GZR1. Recombinant SENP6 catalytic domain, aminoluciferin luminescence. inhibition, % at 10 µM. 1.8% of 330,000 active. AID 2599;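 active = inhibition above about 50% at the single tested dose, limit read from the data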;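 note: plate controls were DMSO wells with enzyme for no effect and DMSO wells lacking enzyme for full effect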
Target sequence (Q9GZR1 628-1112 limits assumed): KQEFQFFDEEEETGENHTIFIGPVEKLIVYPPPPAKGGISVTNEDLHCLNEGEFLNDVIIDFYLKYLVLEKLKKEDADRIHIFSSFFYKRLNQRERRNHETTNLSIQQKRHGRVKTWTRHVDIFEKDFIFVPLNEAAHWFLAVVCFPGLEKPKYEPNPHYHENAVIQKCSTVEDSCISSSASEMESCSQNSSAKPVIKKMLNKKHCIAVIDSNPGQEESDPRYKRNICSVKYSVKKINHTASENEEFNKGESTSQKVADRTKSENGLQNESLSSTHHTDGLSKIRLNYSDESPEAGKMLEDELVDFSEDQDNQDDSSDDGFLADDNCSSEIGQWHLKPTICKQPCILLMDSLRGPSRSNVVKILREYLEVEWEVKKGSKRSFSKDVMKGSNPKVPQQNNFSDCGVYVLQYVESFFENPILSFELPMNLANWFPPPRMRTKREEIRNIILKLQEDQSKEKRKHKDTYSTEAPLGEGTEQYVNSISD
SENP8 block-2 – inhibitors of human SENP8 protease. purified SENP8, Z-RLRGG-aminoluciferin cleavage, luminescence. 1.2% of 330,000 active. Q96LD8. AID 2540. inhibition, % at 10 µM; in the data active = inhibition above about 50%
* hit, by the source's call; i = inactive; / = no result given.

SMILES	SENP7 block	Platelet DG rel	SENP8 block-1	SENP1 inh	SENP6 block	SENP8 block-2
CNC(=O)C1CN(C(=O)c2cccc(S(=O)(=O)N3c4ccccc4CC3C)c2)c2ccccc2O1 (stereo not drawn)	1.8	/	-2.9	-1.1	6.9	-11.1
Nc1ncnc2c1ncn2[C@@H]1O[C@H](CN2CCCS2(=O)=O)[C@@H](O)[C@H]1O	7.9	/	8.0	-0.2	-25.6	-8.6
CCC1(c2ccccc2)NC(=O)N(CC(=O)NC2CCCCCC2)C1=O (stereo not drawn)	-7.8	/	5.0	1.9	0.3	-4.6
CC1(Cc2cccc(C(F)(F)F)c2)C(=O)Nc2ccc(-c3ccc(F)c(Cl)c3)cc21 (stereo not drawn)	/	/	0.1	2.9	/	/
CC(C)C(=O)Nc1ccc(Cl)cc1-c1nc2ccccc2[nH]c1=O	-3.9	1.9	-26.1	-3.3	20.0	1.2
Nc1nn2cc(-c3ccc(Br)cc3)nc2c2ccccc12	79.3*	15.4	i	-0.3	87.4*	75.4*
Oc1ccc(N=Nc2nc(-c3ccccc3)c(-c3ccccc3)[nH]2)cc1	-0.7	0.3	32.5	39.3*	-4.7	-9.3
O=[N+]([O-])c1ccc(N=Nc2c(O)[nH]c3ccc(F)cc23)cc1	11.8	19.1	30.7	49.5*	-5.5	2.9
COC(=O)CCN1CCc2cc(N=Nc3ccc([N+](=O)[O-])cc3)ccc21	80.0*	9.8	29.0	3.2	-22.5	-22.0
Cc1nc2nc(-c3ccc(Cl)cc3)cn2nc1C	-6.3	7.9	-499.7	-14.1	69.2*	62.4*
C=C(C)C(=O)Oc1ccc(N=Nc2ccc(C)cc2)ccc1=O	/	/	35.7	34.1*	/	/
COc1ccc(NC(=O)Nc2cccnc2)cc1	-3.2	8.2	15.6	-0.3	4.0	-2.5
Cc1csc2nc(CSc3nncn3-c3ccccc3)c(Br)n12	1.4	3.4	18.3	-1.9	-22.3	0.6
COc1ccc(-c2noc(-c3cccnc3)n2)cc1OC	35.0	11.9	19.6	-14.2	43.5	19.1
Cc1nc2ccccc2c(=O)n1/N=C/c1ccc(O)c(O)c1O	8.8	6.0	69.4*	2.2	18.8	4.9
Nc1n[nH]c(N)c1N=Nc1ccc(Cl)cc1	5.3	-14.3	54.5*	3.3	6.5	-4.9
CC(C)[n+]1ccn(C2=C([O-])c3ccccc3C(=O)/C2=N\S(=O)(=O)c2ccccc2)c1	16.4	-11.0	86.1*	-0.1	42.6	16.2
Cc1cc(C)cc(OC(C)C(=O)Nc2ccccc2C(=O)NCc2cccnc2)c1 (stereo not drawn)	2.1	-2.9	-20.3	0.1	0.3	4.8
CCOC(=O)N1CCN(CC(=O)N2c3ccccc3Sc3ccccc32)CC1	-7.5	-3.9	3.9	0.3	1.8	-3.8
O=C(CCN1C(=O)/C(=C\C=C\c2ccccc2)SC1=S)Nc1cccc(C(=O)O)c1	-10.8	-4.0	24.0	-11.1	53.0*	55.4*
CCc1ccc(S(=O)(=O)/N=C2\C=C(Nc3ccc(O)cc3)C(=O)c3ccccc32)cc1	66.9*	13.6	101.4*	2.6	89.1*	90.7*
C=CCOc1ccc(/C=C/C(C)=N\O)cc1	88.9*	24.0	14.7	2.7	79.4*	83.4*
CN(C)CCN(C(=O)c1cccs1)c1nc2cc3c(cc2s1)OCCO3	1.2	-2.3	-9.7	-1.4	-0.5	-2.8
CCC1CCCCN1CCCCOc1cccc(Cl)c1 (stereo not drawn)	5.8	3.3	20.8	1.0	-32.2	-2.5
CC1=NN(c2ccccc2)C(=O)C1=C(C)C	4.6	-4.2	41.3*	6.5	-4.1	-0.1
SMILES	SENP7 block	Platelet DG rel	SENP8 block-1	SENP1 inh	SENP6 block	SENP8 block-2
CC(=O)C1CCC2C3CCC4CC(=O)CCC4(C)C3C(C)(O)CC12C (stereo not drawn)	/	/	14.9	0.8	/	/
CC(C)(C)OC(=O)N1CCC[C@H]1C(=O)Nc1ccc(C#N)cc1	0.6	/	14.1	2.3	12.5	7.5
Oc1ccc(C=NNc2ccccn2)c(O)c1	/	/	-2.8	1.3	/	/
COc1ccc(CN2C(=NC(=O)C3CCCCC3)SC3CS(=O)(=O)CC32)cc1 (stereo not drawn)	-6.6	4.4	12.9	2.7	19.0	2.8
CN1/C(=C/C=C/c2n(C)c3cc([N+](=O)[O-])c([N+](=O)[O-])cc3[n+]2C)C(C)(C)c2ccccc21	/	/	60.1*	-27.4	/	/
O=C(Cn1cnc2c(cnn2-c2ccc(F)cc2)c1=O)OCc1ccccc1	-2.5	52.6*	29.6	-0.8	-11.1	-3.1
CCOc1ccc(C(=O)Nc2cccc([N+](=O)[O-])c2)cc1Br	55.6*	15.7	14.9	1.0	8.2	-1.3
O=C(NC(=S)N1CCOCC1)c1cn(-c2ccccc2)nc1-c1ccc(F)cc1	-3.8	/	5.7	3.2	-13.6	-17.8
CN1C(=S)SC(N(O)C(=O)Nc2cccc3ccccc23)C1(C)C (stereo not drawn)	25.6	4.6	-432.7	-8.0	57.5*	22.6
CCOc1ccccc1OCCC(=O)Nc1ccc2c(c1)OCO2	-3.0	/	2.7	-4.6	-19.7	-4.9
c1csc(-c2ccc3ccccc3n2)c1	80.1*	-22.9	-382.2	-3.7	76.4*	57.2*
O=C(O)c1cc(NN=Nc2cccc([N+](=O)[O-])c2)cc([N+](=O)[O-])c1	20.1	-1.5	15.6	1.4	77.4*	57.5*
CC(=O)Nc1ccc(C(=O)N/N=C/c2cccnc2)cc1	/	2.1	3.8	-0.5	/	/
Cc1ccc(-c2ccc(/C=N/NC(=O)c3ccccc3O)o2)cc1	53.5*	-3.5	/	/	57.9*	27.1
COc1ccc(OCCCC(=O)OC(C)C(=O)Nc2ccc(NC(C)=O)cc2)cc1 (stereo not drawn)	-8.8	56.9*	8.9	0.4	7.6	-9.6
O=c1c(O)c(-c2cc(O)c(O)c(O)c2)oc2cc(O)cc(O)c12	3.4	/	38.9*	83.7*	13.3	4.0
COc1ccc(C(=O)Nc2ccc(S(=O)(=O)N3CCOCC3)cc2)cc1OC	-12.6	33.0	16.4	-0.2	1.6	-6.6
CC(O)(P(=O)(O)O)P(=O)(O)O	/	/	3.4	3.8	/	/
COCC1CCN(C(=O)C2CCC(=O)N(C3CCCCCC3)C2)CC1 (stereo not drawn)	6.3	-1.1	1.5	-2.2	-6.6	-4.2
N#Cc1ccc(C(=O)N2CCCCC2c2cc(C(=O)Nc3cccc(C#N)c3)no2)cc1 (stereo not drawn)	/	/	20.1	2.0	/	/
CCc1ccc(OCCCCCn2ccnc2)cc1	-1.6	0.6	24.1	1.9	7.4	1.4
Cc1cccc2sc(NNC(=O)c3cc(=O)c4ccccc4o3)nc12	88.7*	10.0	11.9	15.5	98.3*	96.0*
Cc1ccc(OCC(=O)Oc2c(C)cccc2C)cc1C	-14.9	1.9	20.5	-0.1	-3.0	-0.9
CC(=O)Nc1cccc(N2C(=O)CC(Cc3ccccc3)C2=O)c1 (stereo not drawn)	4.6	57.2*	12.9	-0.6	19.0	12.4
COc1ccc(NC(=O)N(C)C[C@H]2Oc3c(NC(=O)Cc4ccccc4)cccc3C(=O)N([C@H](C)CO)C[C@@H]2C)cc1	2.8	/	12.2	-0.2	6.2	-6.4
